Experimental data as given in ChEMBL document CHEMBL4513216, “Probing the Open Global Health Chemical Diversity Library for Multistage-Active Starting Points for Next-Generation Antimalarials” (ACS Infect Dis, 2020).

Test: Toxicity liver stage against HepG2, at 10uM
Assay type: cell-based
Parameters: test concentration 10 uM, cell line HepG2-A16-CD81EGFP
Conditions: human, HepG2-A16-CD81EGFP cells; read-out: INHIBITION
In short: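 Uninfected HepG2-A16-CD81EGFP cells, 3 × 10^3 per well, 1536-well, plated on prespotted compound at 10 μM final, parasite-free screening media added to match infected plates; puromycin 10 μM positive, DMSO 0.5% negative; run in parallel with 48 h PbLuc assay at 37 °C, 5% CO2; viability by CellTiter-Glo luminescence, normalized to controls.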

## O[C@@H]1C[C@@H](c2nc(-c3ccccc3)no2)N(C2CCOCC2)C1
  cytotoxicity at 10 µM: -1.83%

## Cc1ccc(CN[C@@H]2CO[C@H](CNS(=O)(=O)c3ccccc3)[C@H]2O)cc1
  cytotoxicity at 10 µM: -10.1%

## COc1ccc(Nc2nc(N)c(C(C)=O)s2)cc1OC
  cytotoxicity at 10 µM: 1.8%

## O=S(=O)(NCC1CCN(c2cnccn2)CC1)C1CC1
  cytotoxicity at 10 µM: 11.3%

## O=C(Cn1ccc2ccccc21)Nc1cc(N2CCCC2)ncn1
  cytotoxicity at 10 µM: 4.24%

## O=C(CSC1CCCC1)N1CCN(c2ccc(-n3cncn3)nn2)CC1
  cytotoxicity at 10 µM: 6.93%

## COCC(=O)N1CC[C@@H](N2CCOCC2)[C@@H]1Cc1cccnc1
  cytotoxicity at 10 µM: -95.5%

## O=S(=O)(c1ccccc1)N1CCC[C@]2(C[C@@H](OCC3CC3)CO2)C1
  cytotoxicity at 10 µM: -69.2%

## Cn1cc(CN2CCC3(CCCCN3S(C)(=O)=O)CC2)cn1
  cytotoxicity at 10 µM: -76.9%

## CC(CCN1CCCn2nc(CNS(C)(=O)=O)cc2C1)c1ccccc1 (centres undefined)
  cytotoxicity at 10 µM: 8.85%

## OCC1CCCCN1Cc1cc(O)c2cccc(F)c2n1 (centres undefined)
  cytotoxicity at 10 µM: -0.357%

## Cc1ccc(-c2cn[nH]c2C2CCCN(c3ncccn3)C2)cc1 (centres undefined)
  cytotoxicity at 10 µM: 87.3%

## CCCc1nc(N2CCN(Cc3ccccn3)CC2)c2cnn(C)c2n1
  cytotoxicity at 10 µM: 1.89%

## CC(=O)Nc1cccc(C(=O)N(C)C(C)Cc2cc(C)ccn2)c1 (centres undefined)
  cytotoxicity at 10 µM: 11%

## O=C1O[C@@H]2CN(C3CCOCC3)C[C@@H]2N1CCc1cccc(Cl)c1
  cytotoxicity at 10 µM: -1.11%

## CC(C)Cc1nc(CO)n(-c2ccc3c(c2)OCCO3)n1
  cytotoxicity at 10 µM: -1.86%

## CCC[C@@H]1CN(Cc2ccc3c(c2)OCCO3)C[C@H]1C(=O)O
  cytotoxicity at 10 µM: 0.324%

## CCC[C@H]1CN(S(C)(=O)=O)C[C@@H]1NC(=O)CCOCC
  cytotoxicity at 10 µM: 0.224%

## Cc1cc2nc(C(C)C)cc(N(C)CC3CCN(C(C)C)C3)n2n1 (centres undefined)
  cytotoxicity at 10 µM: 7.26%

## O=C(O)c1cc(-c2ccoc2)cc(S(=O)(=O)NC2CC2)c1
  cytotoxicity at 10 µM: -2.18%

## NC(=O)CN1CCCC(C(=O)N2CCC(Oc3ncccn3)CC2)C1 (centres undefined)
  cytotoxicity at 10 µM: -41.6%

## O=C(C1CCOc2ccccc2C1)N1Cc2cnn(CCO)c2C1 (centres undefined)
  cytotoxicity at 10 µM: 4.61%

## CCCS(=O)(=O)N1CCCC(CCC(=O)N(C)CCc2ccccn2)C1 (centres undefined)
  cytotoxicity at 10 µM: 5.02%

## O=C(O)c1ccnc(-c2ccnc(COc3ccccc3Cl)n2)c1
  cytotoxicity at 10 µM: -9.86%

## Cc1nc(N2CCOc3ccc(CO)cc3C2)c2c(C)noc2n1
  cytotoxicity at 10 µM: 2.18%

## CCc1ncc2c(n1)CN(C(=O)Cc1cc(OC)cc(OC)c1)C2
  cytotoxicity at 10 µM: 2.78%

## CCn1cnnc1CCNC(=O)CCNC(=O)c1ccccc1F
  cytotoxicity at 10 µM: 4.49%

## O=C(O)[C@@H]1CN(Cc2cc3c(cc2Cl)OCO3)C[C@H]1C1CC1
  cytotoxicity at 10 µM: 0.0851%

## Cc1ccc(O)c(CN(Cc2ccccc2)Cc2nccs2)n1
  cytotoxicity at 10 µM: 0.31%

## COCCNc1nc2c(c(N3CCn4nc(C)cc4C3)n1)CCNCC2
  cytotoxicity at 10 µM: 7.8%

## CC(C)Cc1ncc2c(n1)CN(C(=O)c1ccc(CN3CCCC3)o1)C2
  cytotoxicity at 10 µM: -1.66%

## Cc1cc(C)c(CNC(=O)NCc2ccc(F)cc2)c(=O)[nH]1
  cytotoxicity at 10 µM: -6.34%

## CN(CC(=O)NC1(C)CCS(=O)(=O)C1)Cc1ccc(F)c(F)c1 (centres undefined)
  cytotoxicity at 10 µM: -1.55%

## Cc1nn(C)c(N(C)C)c1CNCc1ccc(OCCN(C)C)cc1
  cytotoxicity at 10 µM: -4.89%

## O=C(c1sccc1C1CC1)N1CCN(CC(F)(F)F)CC1
  cytotoxicity at 10 µM: -1.58%

## O=C(O)c1cc(S(=O)(=O)Nc2cc(Cl)ccc2F)cc2c1OCCO2
  cytotoxicity at 10 µM: -18.7%

## N#Cc1ccc(OCCNCCn2cccn2)cc1
  cytotoxicity at 10 µM: -4.11%

## O=C(CCCNc1ncccn1)N1CCCC(n2cncn2)C1 (centres undefined)
  cytotoxicity at 10 µM: -4.56%

## O=C1CO[C@@H]2CN(CC3CCOC3)C[C@H]2N1Cc1cccc(F)c1 (some centres undefined)
  cytotoxicity at 10 µM: -73.5%

## CN1CCc2c(CNc3ncccn3)n[nH]c2C1
  cytotoxicity at 10 µM: -3.21%

## O=C(Cc1ccccn1)N1CCC2(CC1)CN(c1ncccn1)CCO2
  cytotoxicity at 10 µM: -74.3%

## O=C1C[C@@H]2CC[C@H](CN1)N2C1CCSCC1
  cytotoxicity at 10 µM: 0.915%

## O=C(CCC1CCCC1)N1C[C@@H]2CC[C@H]1CN(Cc1ccncc1)C2
  cytotoxicity at 10 µM: -3.76%

## CCOc1cccc(C(=O)N2C[C@@H]3CC[C@H]2CN(C(=O)C2CCC2)C3)c1
  cytotoxicity at 10 µM: 5.73%
